In brackets after ≈: the same amount, converted by molar mass.
Experiments:
[1] = Solubility of the compound in simulated intestinal fluid; format: physicochemical
[2] = target: T1, Sphingosine 1-phosphate receptor 1 (Homo sapiens, UniProt P21453); experiment: Agonist activity at human S1P1 expressed in U2OS cells coexpressing eGFP assessed as receptor internalization after 1 hr by microscopic analysis relative to 1-(4-(6-benzylbenzofuran-2-yl)-3-fluorobenzyl)azetidine-3-carboxylic acid; format: functional, cell-based
T1 sequence (P21453 whole entry, the tested form may be a part): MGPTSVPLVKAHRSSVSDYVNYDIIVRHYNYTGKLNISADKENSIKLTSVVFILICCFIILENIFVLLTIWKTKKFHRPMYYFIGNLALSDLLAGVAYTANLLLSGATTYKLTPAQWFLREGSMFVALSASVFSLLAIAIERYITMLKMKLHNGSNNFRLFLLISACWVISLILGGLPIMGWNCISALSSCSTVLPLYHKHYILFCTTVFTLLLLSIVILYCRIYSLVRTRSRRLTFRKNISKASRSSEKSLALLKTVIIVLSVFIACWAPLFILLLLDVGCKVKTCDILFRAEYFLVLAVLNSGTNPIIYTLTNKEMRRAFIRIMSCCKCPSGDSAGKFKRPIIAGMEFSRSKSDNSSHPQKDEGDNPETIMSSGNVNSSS
In short: (§1)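 Human S1P1–eGFP fusion protein expressed in U2OS cells; agonism read as receptor internalization; EC50 derived, efficacy expressed relative to 1-(4-(6-benzylbenzofuran-2-yl)-3-fluorobenzyl)azetidine-3-carboxylic acid at 1.0 μM.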

[3] = Apparent permeability across pig LLC-PK1 cells; format: ADME, cell-based, Sus scrofa
In short: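 Permeability across porcine proximal tubule LLC-PK1 cell monolayers; apparent permeability (Papp) and efflux ratio determined.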

[4] = Solubility of the compound in 0.01 M aqueous HCl; format: physicochemical
[5] = target: T1, Sphingosine 1-phosphate receptor 1; experiment: Agonist activity at human S1P1 expressed in U2OS cells coexpressing eGFP assessed as receptor internalization after 1 hr by microscopic analysis; format: functional, cell-based; in short: as §1
Rattus norvegicus = experiment: Immunosuppressive activity in Lewis rat assessed as change in peripheral lymphocyte count at 1 mg/kg, po after 24 hrs relative to vehicle treated control; format: functional
In short: (§2)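 Female Lewis rats (N = 5/group) given one oral dose of 1 mg/kg (20% captisol, 1% HPMC, 1% pluronic F68, pH 2.1 with MSA); blood lymphocyte count and total plasma compound measured at 24 h; POC vs vehicle, ANOVA/Dunnett's test.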

[6] = Plasma concentration in Lewis rat at 1 mg/kg, po at 24 hrs; format: ADME, organism-based; design: dose 1 mg/kg, route oral; settings: Lewis, plasma; in short: as §2
[7] = Intrinsic clearance in rat liver microsomes after 30 mins; format: ADME, Microsome; settings: read-out: CLH
[8] = Solubility of the compound in phosphate buffer saline at pH 7.4; format: physicochemical; settings: phosphate buffered saline

Structure (SMILES)	solubility [1]	Efficacy [2]	Papp [3]	solubility [4]	EC50 [5]	Activity (Rattus norvegicus)	concentration at 24 h [6]	microsomal CLint [7]	solubility [8]
COc1ccccc1C(=O)NC(=O)Nc1ccc(OCC(F)(F)F)c(C(F)(F)F)c1	2.2 µg/mL (≈ 5.04 µM)	83%	< 1 ×10⁻⁶ cm/s	< 1 µg/mL	6.8 nM	4%	1 ng/mL	25 µL/min/mg	< 1 µg/mL
COc1ccccc1C(=O)NC(=O)Nc1ccc(-c2ccccc2)c(C(F)(F)F)c1	23 µg/mL (≈ 55.5 µM)	110%	< 1 ×10⁻⁶ cm/s	< 1 µg/mL	68 nM	-20%	4.9 ng/mL	15 µL/min/mg	< 1 µg/mL
